Assay outcomes (PubChem)
This is a sample that favours compounds with a hit; in the whole collection about 2.6% have one here.
UCH37 DUB inh: human UCH37 deubiquitinating enzyme inhibition; AID 588478; purified proteasome/UCH37, Ub-AMC cleavage fluorescence; hit rate 0.33% among 330,000; Q9Y5K5; inhibition, % (test concentration not listed);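 active = mean inhibition over replicate wells above about 20%, limit read from the data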
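assay system = human UCH37 enzyme supplied as purified proteasome complex | amount = proteasome at 0.15 nM in the dispensed enzyme solution | schedule = 30 min compound-proteasome preincubation then 25 min substrate reaction, room temperature | measured by = fluorescence, ex 355 nm, em 460 nm | benchmarks = no-proteasome wells (full inhibition) and compound-free wells (no inhibition)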
FGF22 binding: FGF22 (human) thermal shift binding | hit rate 1.5% among 340,000 | activity (Tm shift, normalised), % at 9.99 µM | Q9HCT0 | recombinant FGF22 thermal shift, SYPRO orange fluorescence; percent of sucrose octasulfate shift, DMSO zero | AID 651658;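 active = mean Tm shift, scaled 0 neutral to 100 positive control, at about 1.3% or above, every replicate too, limit read from the data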
Target sequence (Q9HCT0 whole entry, looked up): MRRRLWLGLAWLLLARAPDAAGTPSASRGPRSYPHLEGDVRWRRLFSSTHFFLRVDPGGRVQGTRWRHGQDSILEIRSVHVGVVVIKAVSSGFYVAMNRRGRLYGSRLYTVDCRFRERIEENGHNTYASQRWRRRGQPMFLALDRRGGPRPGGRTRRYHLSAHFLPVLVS
Casp6 inh: inhibitors of human caspase-6; P55212; purified caspase-6, Z-VEID-R110 cleavage fluorescence; inhibition, % at 12.5 µM; hit rate 0.53% among 350,000; AID 686996;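 active = mean inhibition across replicates at least about 35%, with every replicate also reaching that limit, limit read from the data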
SIRT5 inh: sirtuin-5 (human) deacylase inhibition; inhibition, % at 15 µM; Purified SirT5, succinyl-peptide AMC, trypsin-coupled fluorescence; Q9NXA8; hit rate 1.1% among 330,000; in the data active = inhibition above about 15%
Target sequence (Q9NXA8 whole entry, looked up): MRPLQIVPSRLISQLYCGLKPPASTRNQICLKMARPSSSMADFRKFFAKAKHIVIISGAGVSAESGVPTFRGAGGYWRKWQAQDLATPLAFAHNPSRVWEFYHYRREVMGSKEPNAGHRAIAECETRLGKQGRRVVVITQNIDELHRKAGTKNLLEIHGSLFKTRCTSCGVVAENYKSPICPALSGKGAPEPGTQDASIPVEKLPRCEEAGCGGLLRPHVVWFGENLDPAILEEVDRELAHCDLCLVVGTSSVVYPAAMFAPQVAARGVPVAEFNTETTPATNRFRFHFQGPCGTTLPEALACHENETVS
NSD2 HMT inh: inhibitors of human histone methyltransferase NSD2; NSD2 peptide methylation, AlphaScreen, 120 min; inhibition, % at 12.5 µM; hit rate 0.54% among 310,000; in the data active = inhibition above about 50%
Of the large screens only hits and unclear results are named; the others gave an inactive call; ! = not active in a repeat.

CCOC(=O)C1(CCOC)CCN(Cc2ccc(COC)o2)CC1	none
O=C(C[C@@H]1C[C@@H]2c3cc(NC(=O)C4CCC4)ccc3O[C@@H]2[C@H](CO)O1)NCc1ccc(-c2ccccc2)cc1	none (no result: UCH37 DUB inh, NSD2 HMT inh)
C[C@H]1CN([C@@H](C)CO)C(=O)c2cccc(NC(=O)Nc3ccc(C(F)(F)F)cc3)c2O[C@@H]1CN(C)S(=O)(=O)c1ccc(F)cc1	none (no result: UCH37 DUB inh, NSD2 HMT inh)
COc1ccc(NC(=O)Nc2ccc3c(c2)C(=O)N([C@@H](C)CO)C[C@@H](C)[C@@H](CN(C)Cc2ccc(C(F)(F)F)cc2)O3)cc1	SIRT5 inh 20 (no result: UCH37 DUB inh, NSD2 HMT inh)
Cc1ccc(C(=O)O)cc1NC(=S)NC(=O)c1ccc(COc2ccccc2)cc1	Casp6 inh 38
O=C(COC(=O)c1cn(-c2ccccc2)nc1-c1ccc(F)cc1)Nc1ncc(Cl)cc1Cl	FGF22 binding 43.8
Cc1noc(NS(=O)(=O)c2ccc(NC(=O)/C=C/c3ccc(C(C)C)cc3)cc2)c1C	FGF22 binding 1.4
COC(=O)[C@]1(Cc2ccccc2)N[C@H](CN(C)C(=O)c2ccc(C)cc2)[C@@H]2C(=O)N(Cc3ccccc3)C(=O)[C@@H]21	none (no result: SIRT5 inh, NSD2 HMT inh)
COc1ccc(NC(=O)CN(c2ccc(Cl)cc2)S(C)(=O)=O)cc1OC	SIRT5 inh 24.7
CN(CC(=O)Nc1ccc(Cl)c(C(F)(F)F)c1)C(=O)c1cc(=O)c2ccccc2o1	SIRT5 inh 22
CO[C@H]1CN(C)C(=O)c2cc(NS(=O)(=O)c3ccccc3)ccc2OC[C@@H](C)N(Cc2cccnc2)C[C@@H]1C	none (no result: UCH37 DUB inh, NSD2 HMT inh)
COc1ccc(S(=O)(=O)N(C)C[C@H]2Oc3ccc(NC(=O)CCN4CCOCC4)cc3CC(=O)N([C@H](C)CO)C[C@H]2C)cc1	none (no result: UCH37 DUB inh, NSD2 HMT inh)
COc1ccc(NC(=O)N(C)C[C@H]2Oc3cc(C#CCC(C)C)ccc3S(=O)(=O)N([C@H](C)CO)C[C@H]2C)cc1	SIRT5 inh 25 (no result: UCH37 DUB inh, NSD2 HMT inh)
COc1ccc2c3c([nH]c2c1)[C@H](CO)N(CC1CCOCC1)CC31CN(C(=O)c2ccc(F)cc2)C1	none (no result: UCH37 DUB inh, NSD2 HMT inh)
C[C@H]1CN([C@@H](C)CO)C(=O)c2cc(C#CC3CCCCC3)cnc2O[C@H]1CN(C)C(=O)c1ccncc1	none (no result: UCH37 DUB inh, NSD2 HMT inh)
Cc1noc(C)c1NC(=O)N(C)C[C@H]1Oc2ccc(NC(=O)Nc3ccc(C(F)(F)F)cc3)cc2CC(=O)N([C@H](C)CO)C[C@@H]1C	none (no result: UCH37 DUB inh, NSD2 HMT inh)
COc1ccc(-c2cc(C(=O)Nc3ccccc3)on2)cc1	none
CC(C)(C)NC(=O)C1CCN(S(=O)(=O)c2cccc3nsnc23)CC1	Casp6 inh 55
CCn1c(Cc2ccccc2)n[nH]c1=S	SIRT5 inh 31
COc1ccc(CNC(=O)C[C@@H]2CC[C@H]3[C@@H](COc4ccc(NC(=O)C(C)C)cc4C(=O)N3C)O2)cc1	none (no result: UCH37 DUB inh, NSD2 HMT inh)
COc1ccc(NC(=O)NCc2ccco2)c(OC)c1	none
CN(C)C(CNC(=O)c1ccc(S(=O)(=O)N(C)C)cc1)Cc1ccccc1 (stereo not drawn)	FGF22 binding 43
CC(C)(C)Nc1nc2cc([N+](=O)[O-])ccc2o1	none
Clc1ccc(OCc2cc(-c3ccccc3)no2)cc1Cl	none
C/C=C/c1ccc2c(c1)O[C@H](CN(C)C(=O)NC1CCCC1)[C@H](C)CN([C@H](C)CO)S2(=O)=O	SIRT5 inh 16! (no result: UCH37 DUB inh, NSD2 HMT inh)
Cc1nc(S/C(=C\c2ccc(-c3ccc(C(=O)O)c(Cl)c3)o2)C(=O)O)n[nH]1	Casp6 inh 59, SIRT5 inh 28 (no result: NSD2 HMT inh)
Cc1c(/C(O)=C2/C(=O)C(=O)N(CCN3CCOCC3)C2c2cccnc2)cnn1-c1ccccc1 (stereo not drawn)	UCH37 DUB inh 22 (no result: FGF22 binding, Casp6 inh, SIRT5 inh)
Cc1cccc(C(C)C)c1NC(=O)COC(=O)Cc1ccsc1	none
Cc1cc(C)cc(-n2cccc2/C=C2/C(=N)N3C(=NC2=O)SN=C3S(C)(=O)=O)c1	Casp6 inh 37
C=C(C)C1CC=C(C)C(=NNC(=O)c2cccs2)C1 (stereo not drawn)	none (no result: FGF22 binding, Casp6 inh, SIRT5 inh, NSD2 HMT inh)
OC(CNC1CCCCCC1)COc1cccc2ccccc12 (stereo not drawn)	none
C/C=C/c1cnc2c(c1)C(=O)N([C@H](C)CO)C[C@H](C)[C@@H](CN(C)Cc1cncnc1)O2	none (no result: UCH37 DUB inh, NSD2 HMT inh)
O=C(C[C@H]1C=C[C@H](NC(=O)Nc2cc(F)ccc2F)[C@H](CO)O1)Nc1ccc(-c2ccccc2)cc1	none (no result: UCH37 DUB inh, SIRT5 inh, NSD2 HMT inh)
O=[N+]([O-])c1cccnc1C1OCCO1	none (no result: UCH37 DUB inh)
CCC(C)NC(=S)N1CCN(Cc2ccc3c(c2)OCO3)CC1 (stereo not drawn)	FGF22 binding 43
CN(C)c1ccc2c(c1)[C@H]1C[C@H](CC(=O)NCc3ccc(Oc4ccccc4)cc3)O[C@H](CO)[C@H]1O2	SIRT5 inh 21 (no result: UCH37 DUB inh, NSD2 HMT inh)
CC1=NN(c2ccc(Cl)c(C(=O)O)c2)C(=O)C1	Casp6 inh 82
